In PubChem BioAssay AID624174 (Southern Research Specialized Biocontainment Screening …, 2012):
Activity calls are given as the source filed them.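 The calls were made as follows: active = inhibition of 30% or more at any tested concentration; inactive = the rest.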

Each compound was assayed against Aspartyl aminopeptidase (Homo sapiens) (UniProt Q9ULA0) (assay: inhibition of human aspartyl aminopeptidase – biochemical, QFRET, H-Glu-NHMec substrate, set 3, selectivity assay for PFM18AAP inhibitor project, dose response (AID 624174)). Settings: purified recombinant hM18AAP, H-Glu-NHMec fluorescence.
How it was run: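 Test system: purified recombinant human M18 aspartyl aminopeptidase (hM18AAP) / Quantity: hM18AAP enzyme at 5 µg/mL final / Medium: Tris pH 7.5, CoCl2, DMSO / Doses: 10-point twofold series, 100 down to 0.2 µM / Timing: enzyme reaction 90 min at room temperature / Signal: NHMec fluorescence at 370/460 nm / Measure: % inhibition and IC50 from logistic fit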

Q: Which IC50 does the source give for Cc1cc(N(C)CCc2ccc(O)c(O)c2)c2ccccc2n1 here?
A: 9.75 µM

Q: For Oc1ccc(CCCNc2c3c(nc4ccccc24)CCCC3)cc1O, which IC50 is on record?
A: 9.5 µM

Q: For Oc1ccc(C2CCN(c3ccnc4ccccc34)C2)cc1O (centres undefined), which IC50 is on record?
A: 5.59 µM

Q: How did the IC50 turn out when CN(CCc1ccc(O)c(O)c1)c1ccnc2c(F)cccc12 was run?
A: 7.92 µM

Q: With CN(CCc1ccc(O)c(O)c1)c1ncnc2ccccc12 as the compound, how does the IC50 read?
A: 6.74 µM

Q: Which IC50 does the source give for Cc1cccc2c(NCCc3ccc(O)c(O)c3)ccnc12 here?
A: 12.7 µM

Q: With CN(CCCc1ccc(O)c(O)c1)c1ccnc2ccccc12 as the compound, how does the IC50 read?
A: 9.65 µM

Q: For Oc1ccc(CCNc2ccnc3c(F)cccc23)cc1O, which IC50 is on record?
A: 8.36 µM

Q: Oc1ccc(CCNc2ccnc3cc(Cl)ccc23)cc1O was tested. Which IC50 did it give?
A: 13.6 µM

Q: With Oc1ccc(C2CCCN(c3ccnc4ccccc34)C2)cc1O (centres undefined) as the compound, how does the IC50 read?
A: 5.59 µM

Q: CC(C)(CNc1ccnc2ccccc12)c1ccc(O)c(O)c1 was tested. Which IC50 did it give?
A: 35 µM

Q: CN(CCc1ccc(O)c(O)c1)c1ccnc2cc(Cl)ccc12 was tested. Which IC50 did it give?
A: 7.67 µM

Q: For CC(Cc1ccc(O)c(O)c1)Nc1ccnc2ccccc12 (centres undefined), which IC50 is on record?
A: 14.4 µM

Q: Oc1ccc(C2CCN(c3ccnc4ccccc34)CC2)cc1O was tested. Which IC50 did it give?
A: 4.68 µM

Q: For Oc1cccc(CCNc2ccnc3ccccc23)c1O, which IC50 is on record?
A: 11.6 µM

Q: For Cc1cccc2c(N(C)CCc3ccc(O)c(O)c3)ccnc12, which IC50 is on record?
A: 10.5 µM

Same assay, conditions: purified recombinant hM18AAP, H-Glu-NHMec fluorescence; at 100 µM (top of the series)

Q: How did the inhibition turn out when COc1ccc(C2CCN(c3ccnc4ccccc34)C2)cc1OC (centres undefined) was run?
A: inactive

Q: How did the inhibition turn out when COc1ccc(CCN(C)c2ccnc3c(F)cccc23)cc1OC was run?
A: inactive

Q: With COc1ccc(CCNc2ccnc3c(F)cccc23)cc1OC as the compound, how does the inhibition read?
A: inactive

Q: With COc1ccc(CCN(C)c2c3ccccc3nc3ccccc23)cc1OC as the compound, how does the inhibition read?
A: inactive

Q: For Nc1c2ccccc2nc2ccccc12, which inhibition is on record?
A: inactive

Q: COc1ccc(CCNc2ccnc3c(C)cccc23)cc1OC was tested. Which inhibition did it give?
A: inactive

Q: Which inhibition does the source give for CCOc1ccc2nccc(NCCc3ccc(OC)c(OC)c3)c2c1 here?
A: inactive

Q: Which inhibition does the source give for COc1cc(Br)c(CCNc2c3c(nc4ccccc24)CCCC3)cc1OC here?
A: inactive

Q: With COc1ccc(CCN(C)c2ccnc3c(C)cccc23)cc1OC as the compound, how does the inhibition read?
A: inactive

Q: How did the inhibition turn out when Clc1c2c(nc3ccccc13)CCCC2 was run?
A: inactive

Q: With COc1ccc(CCNC(=O)c2cc(C)ccc2N)cc1OC as the compound, how does the inhibition read?
A: inactive

Q: COc1ccc(CCCN(C)c2c3ccccc3nc3ccccc23)cc1OC was tested. Which inhibition did it give?
A: inactive

Q: With COc1ccc(CCNc2cc(C)nc3ccccc23)cc1OC as the compound, how does the inhibition read?
A: inactive

Q: For COc1ccc(CCNc2c3c(nc4ccc(C)cc24)CCCC3)cc1OC, which inhibition is on record?
A: inactive

Q: Which inhibition does the source give for COc1cc(Br)c(CCNc2ccnc3ccccc23)cc1OC here?
A: inactive

Q: Which inhibition does the source give for COc1ccc(CCN(C)c2cc(C)nc3ccccc23)cc1OC here?
A: inactive

Q: How did the inhibition turn out when COc1ccc(CCN(C)c2ncnc3ccccc23)cc1OC was run?
A: inactive

Q: Which inhibition does the source give for CN(CCc1ccc(O)c(O)c1)c1c2ccccc2nc2ccccc12 here?
A: inactive

Q: CCN(CCc1ccc(O)c(O)c1)c1c2ccccc2nc2ccccc12 was tested. Which inhibition did it give?
A: inactive

Q: CCOc1ccc2nccc(N(C)CCc3ccc(OC)c(OC)c3)c2c1 was tested. Which inhibition did it give?
A: inactive

Q: Which inhibition does the source give for COc1ccc(CCCNc2c3c(nc4ccccc24)CCCC3)cc1OC here?
A: inactive

Q: How did the inhibition turn out when COc1ccc(CCNc2ccnc3cc(Cl)ccc23)cc1OC was run?
A: inactive

Q: With CCN(CCc1ccc(OC)c(OC)c1)c1c2ccccc2nc2ccccc12 as the compound, how does the inhibition read?
A: inactive

Q: COc1ccc(CCN(C)c2ccnc3cc(Cl)ccc23)cc1OC was tested. Which inhibition did it give?
A: inactive

Q: With COc1ccc(C2CCN(c3ccnc4ccccc34)CC2)cc1OC as the compound, how does the inhibition read?
A: inactive

Q: With CN(CCCc1ccc(O)c(O)c1)c1c2ccccc2nc2ccccc12 as the compound, how does the inhibition read?
A: inactive

Q: For COc1ccc(CCNc2ncnc3ccccc23)cc1OC, which inhibition is on record?
A: inactive

Q: Which inhibition does the source give for COc1cc(Br)c(CCNc2c3ccccc3nc3ccccc23)cc1OC here?
A: inactive
